Source: the EternaBench riboswitch data

Test system: MS2 coat protein
Assay: apparent Kd, MS2 coat protein; higher = weaker binding; RNA-MaP array; FMN 200 µM where present
Outline: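 The apparent Kd is the median of filtered binding-curve fits, one per cluster, to green signal normalised to red-channel RNA signal and control-cluster median Fmax. The clusters were on Illumina sequencing chips, and stalled E. coli RNA polymerase had transcribed the designs on them. Titration used SNAP-549-labelled MS2 coat protein from 0.7 or 1.5 nM, doubling to 3 µM, without and then with constant ligand, in 100 mM Tris-HCl pH 7.5, 80 mM KCl, 4 mM MgCl2, BSA, DTT, yeast tRNA and Tween-20.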

[1] = designed as: OFF switch for flavin mononucleotide, no ligand
[2] = ligand present: flavin mononucleotide, designed as: OFF switch for flavin mononucleotide
[3] = designed as: ON switch for flavin mononucleotide, no ligand
[4] = ligand present: flavin mononucleotide, designed as: ON switch for flavin mononucleotide

Sequence	apparent Kd [1]	apparent Kd [2]	apparent Kd [3]	apparent Kd [4]
AUUUAUUUACAGAAGGAGUAUGAUAAUGUUUUACUAGGAUAUGUAUACAUGAGGAUCACCCAUGUUAUUAUAGGUUUUUUAUGU	10.3 nM	7.08 nM	–	–
AUUUGAAAGUCAGGAUAUGGUAGAUUAUUCUUAUCAGAAGGGAUUAUUAUACUCAAGUACAUGAGGAUCACCCAUGUUAAAUCA	–	–	22.6 nM	13 nM
AUUUUAAUAUAGGAUAUCGAAUUUAUUAUUUAACGAGAAGGAUAAACAUGAGGAUCACCCAUGUGGUAUCAUGG	126 nM	117 nM	–	–
AUUUUAAUGUCAGGAUAUAUUAGUUUUUACAUAGUAGAAGGGAUAAUUAUACUCAUGUACAUGAGGAUCACCCAUGUUAAAUAU	–	–	139 nM	44.5 nM
AUUUUAAUGUCAGGAUAUGUUAGUUAAUACAUAGUAGAAGGGAUAAUUAUACUCAUGUACAUGAGGAUCACCCAUGUUAAAUAA	–	–	151 nM	80.7 nM
AUUUUAAUGUCAGGAUAUGUUAGUUUAUACAUAGUAGAAGGGAUAAUUAUACUCAUGUACAUGAGGAUCACCCAUGUUAAAUAA	–	–	163 nM	98.1 nM
AUUUUAUAAUAGAAGGAGGACUUCAUGAGGAUCACCCAUGUGUUGGUACUUAGGAUAUGUAAUAACAUGAGGAUCACCCAUGUC	–	–	55.9 nM	49.8 nM
AUUUUGUCAGGAUAUGACUAGAUGCACGAAAGUGCAUCUACUUAGAAGGGACAUGAGGAUCACCCAUGUAUUCC	17.3 nM	17.8 nM	–	–
CAAACAACACAGAAGGCCACGAAGUCCAUGGGUGGAGGAUAUGUGUUAGCUCUGACAUGAGGAUCACCCAUGUCUACGUGAGCU	–	–	5.5 nM	5.27 nM
CAACCGUUGCAGAAGGUUAAAUAAUUUCUCAUCUUGUUUACAUGAGGAUCACCCAUGUAUUUGUUGAAGGAUAUGCAAGGGUUG	6.96 nM	6.6 nM	–	–
CAAUAACCCUCAUGUACCUGAGGACAUGAGGAUCACCCAUGUAAGGAUAUAGCCAUUAAAUCUAACUAGAAGGUAUAAAUAACC	1090 nM	552 nM	–	–
CAAUAUAGCACAGGAUAUGUCUCGUUUACAUGAGGAUCACCCAUGUCCGAAACAGAAGGGUGACCCGAUAUAGGACGUUGGGUG	–	–	121 nM	28.9 nM
CAAUUCGCACAGAAGGGUGACAUGAGGAUCACCCAUGUAGCGUGGCACUCAGGAGGAGCCACGCCACAGGAUAUGUGCGGGCAC	–	–	33.4 nM	33.8 nM
CAAUUGGCACAGAAGGGUGACAUGAGGAUCACCCAUGUAGCGUGGCACUCAGGAGGAACCACGCCACAGGAUAUGUGCCGGCAC	–	–	88.5 nM	86.8 nM
CAAUUUAUAACAGGAUAUGUAAUACAAUAGUAAAUAGAAGGGUUUUAUACAUGAGGAUCACCCAUGUCAUGUGUCAUAAUUACC	36.4 nM	29.5 nM	–	–
CAAUUUAUAGCAGGAUAUACAAUACAAUGAUUAGUAGAAGGGUUUAAUACAUGAGGAUCACCCAUGUCAUGUGUCAUAAUAACC	31.2 nM	23.5 nM	–	–
CACAAGAAAGUCGAACUAUGUAGGAGAAGGAGUAUAACAUGACAUGAGGAUCACCCAUGUGCCAAUUAGGAUAUUUUAUAUGGG	184 nM	97.7 nM	–	–
CACGAGUGAGGAUAUAGAGAGGUGAGGCUGAAGUCGCAUAUCUAGAAGGCACAUGAGGAUCACCCAUGUCCCUC	481 nM	503 nM	–	–
CACUUGGCAGGAUAUGCAAUUUUAGACAUGAGGAUCACCCAUGUGAUCAUUCCAUAUUAUGCAGAAGGGCCUAAAC	199 nM	747 nM	–	–
CAGAAACAUGAGGAUCACCCAUGUGAGGAUAUGCGUACGUUGUCCGUAGGCGACGUGCGCAGAAGGCACAAAGG	132 nM	256 nM	–	–
CAGAAGUCAGGAUAUGCUGCUCGUCACUUGCGUGAUGAGUAGCAGAAGGGACAUGAGGAUCACCCAUGUAAAGA	63.1 nM	113 nM	–	–
CAGCGCUGUUGAGAGGAUAUGCGGUGAUGGACAUGAGGAUCACCCAUGUUAGCGACAGCAUUACGGCAGAAGGCUUCACAGCUGC	–	–	51.1 nM	14.6 nM
CAGCUACCCGAUAUGGGUUCAUGUGCAGAAGGCCAGGUACAUGAGGAUCACCCAUGUAAAGAUAUGGAGGAUAUGUUAGUGAAU	–	–	149 nM	8.99 nM
CAGCUCUGAGGAUAUCCAUCCUCCUACAUGAGGAUCACCCAUGUUUCCCUCUGGGUUUUCGGAGAAGGCAGUUAUU	238 nM	459 nM	–	–
CAGGUAGACUGAGGAUAUACAUGACUUAGUCUAUCUAGGUCAUAAACCACAUGAGGAUCACCCAUGUAGAAGGCAGUCUGCCUG	17 nM	19.8 nM	–	–
CAGGUAGCUACAGGAUAUACACGUCUGGAUAAACCAGACGAAUAACCCACAUGAGGAUCACCCAUGUAGAAGGGUAGCUGCCUG	15.4 nM	21.3 nM	–	–
CAGGUUAGAGGAUAUACGUAGGUACAGAUCUGUGUGUUCCUACAUGAGGAUCACCCAUGUAGAAGGCUAUCCUG	69.8 nM	208 nM	–	–
CAGUACGGAGGAUAUACAUGAGGAUCACCCAUGUGAGAAAUACUAGUGAGGUCGAUUAGUAGAAGGCUGUACUG	40.5 nM	579 nM	–	–

Sequence	apparent Kd [1]	apparent Kd [2]	apparent Kd [3]	apparent Kd [4]
CAGUACUGAGGAUAUACAUGAGGAUCACCCAUGUAUCCAAGCUAGGAAACUAGCAAAUGUAGAAGGCAGUACUG	34.1 nM	519 nM	–	–
CAGUACUGAGGAUAUACAUGAGGAUCACCCAUGUGAAAAAGCUACGAAAGUAGCAAAUGUAGAAGGCAGUACUG	34.3 nM	254 nM	–	–
CAGUACUGAGGAUAUACAUGAGGAUCACCCAUGUGCCUCAGGUAGGAUACUACCAUUAGUAGAAGGCAGUACUG	197 nM	37.7 nM	–	–
CAGUACUGAGGAUAUACAUGAGGAUCACCCAUGUGUUCCAGCUAGGAAACUAGCAAAAGUAGAAGGCUGUACUG	16.9 nM	172 nM	–	–
CAGUACUGAGGAUAUACAUGAGGAUCACCCAUGUGUUCCAGCUGGGAAACUAGCAAAAGUAGAAGGCAGUACUG	25.5 nM	395 nM	–	–
CAGUCUACAGGAUAUACAUGAGGAUCACCCAUGUAAAUUCACUUUCAGUAGUCUACAUGUAGAAGGGUAGACUG	21.3 nM	40.3 nM	–	–
CAGUCUACAGGAUAUACAUGAGGAUCACCCAUGUGUAUUCACUUUCAGUAAUCCAUAUGUAGAAGGGUAGACUG	16.9 nM	34.2 nM	–	–
CAGUGCUGUUGAGAGGAUAUGCGGUGAUGGACAUGAGGAUCACCCAUGUUAGCGACAGCGUUACGGCAGAAGGCUCUACCCACUG	–	–	49.4 nM	22.4 nM
CAUACAGUAGUUAGGAUAUUGCAACGUAUACGGAUCGAGAAGGGACAUGAGGAUCACCCAUGUAGAUUGUAAAG	37.6 nM	30.7 nM	–	–
CAUCCGAAUGAGAAGGGUCACAUGAGGAUCACCCAUGUGACCUCAUCGAUGACAGGAUAUCAUGGGUGGCAGUGUAAAGUUGGC	6.6 nM	7.04 nM	–	–
CAUGACGAAGGAUAUACAUGAGGAUCACCCAUGUGGUCAUGGAAGUACGUGUUCUCGCGUAGAAGGUUGUAAAA	12.9 nM	13.6 nM	–	–
CAUGAUUGACGAGGAUAUUGUUCUACAUGGCGACGAGAAGGCGUCUGUCACAUGAGGAUCACCCAUGUGAGUCUGGUGAAUGAG	36.5 nM	33.4 nM	–	–
CAUGUCCUCACAGGAUAUGCACCACUUUGUGGUGCAGAAGGGUGGAUACAUGAGGAUCACCCAUGUGGACAUGAUAUAUUUAAU	–	–	608 nM	57.2 nM
CAUGUCCUCACAGGAUAUGCUGGACUUUGUCCAGCAGAAGGGUGAACAUGAGGAUCACCCAUGUAAAGGACAUGUAUAUUUAAU	–	–	1080 nM	84.3 nM
CAUGUGAGCGAGGAUAUUUUACGGGAAACUUUCAGAGAAGGCGCUACAUGAGGAUCACCCAUGUCCGUCAGUCC	41.7 nM	94.8 nM	–	–
CAUUAAUAGUAGAAGGGUCAAGUUUUGGGUAGGGCAGGAUAUACGAACAAGAAACAUGAGGAUCACCCAUGUGUCCAUGUCAUG	33.9 nM	29.6 nM	–	–
CAUUAAUUCAUUAUAGUUAUUAUACAGGAUAUGUUACAUGAGGAUCACCCAUGUAUUCAUGGUAAACAGAAGGGUAAUUCAAGU	24.9 nM	22.6 nM	–	–
CAUUCAAGCCAGAAGGAGUACACUACAUGAGGAUCACCCAUGUCUAAUACUAGGAUAUGGGCAUCUGGUAAUGUCUAAGGUGCG	–	–	111 nM	128 nM
CAUUCUUUUCCGGAGGAUAUGCUACCCUUUACAUGAGGAUCACCCAUGUUACCCUCUUCUUGUCAGUAGAAGGCCGUUUCUUAAC	–	–	27.4 nM	25.1 nM
CAUUGGUAAGGAUAUGAAUCGAUCUCAGAAAUGAGAUCGAUUCAGAAGGUACAUGAGGAUCACCCAUGUUGAUG	27.8 nM	72.9 nM	–	–
CCAAUAAGCCAAGGAUAUCAGCCGGGUACGAGGUGAGAAGGUGGCCGAGGGAAUUACGGACAUGAGGAUCACCCAUGUACCCGU	–	–	4.98 nM	4.21 nM
CCAAUUCUGGCAUCCUUAUUACAUGAGGAUCACCCAUGUUGUGAGGAUAUCCCAACCCACGGUCAGGAGAAGGCACAAAGAGGG	4.9 nM	5.01 nM	–	–
CCACAUGAGGAUCACCCAUGUGACUUCUGUGGCCCGGUGUUGCAGGAUAUCGCAAGGUUAGUUGACGAGAAGGGCGACGGUGGU	31.1 nM	102 nM	–	–
CCACCCUGAGGAUAUCCACCCUCAUACAUGAGGAUCACCCAUGUUAAUGCCUGAGUUCCCGGAGAAGGCAGAUUCC	86.5 nM	63.8 nM	–	–
CCACCCUGAGGAUAUCCACCCUCAUACAUGAGGAUCACCCAUGUUCAUCCCUGAGUACCCGGAGAAGGCAGAUUCC	60.3 nM	50.6 nM	–	–
CCACCUCCUGAGGAUAUUGCAUCACCCGACUGAUAAGAAGGCAGAACAUGAGGAUCACCCAUGUGGGUACUCCC	82.5 nM	77.2 nM	–	–
CCACGACAUGAGGAUCACCCAUGUCAGGAUAUCCCUCAUUGUAUGAAAAUACAAUGAGGGAGAAGGGACGUGAC	33.8 nM	31.6 nM	–	–
